# The list is not random: actives were taken first. Their share in the collection is about 2.3%.
# TRPC4 PAM: allosteric potentiators of mouse TRPC4 channel. B-score at 10 µM. Q9QUQ5. 310,000 tested, 0.42% active. AID 2227. HEK293 TRPC4beta/mu-opioid, DAMGO EC20, Fluo-4 Ca2+ flux; active compounds read high;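 active = B-score of calcium response area above 5 SD of library B-scores, with initial fluorescence ratio within 5 SD of library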
# TRPC6 act: activates the mouse TRPC6 cation channel; HEK293-TRPC6 membrane potential dye fluorescence; active compounds read high; 310,000 tested, 0.13% active; B-score at 10 µM; Q61143;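 active = B-score of the integrated fluorescence ratio above library mean plus 3 SD, and starting fluorescence ratio within library mean plus 5 SD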;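 also: higher score means more depolarization so channel activation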
# Target sequence (Q61143 whole entry, looked up): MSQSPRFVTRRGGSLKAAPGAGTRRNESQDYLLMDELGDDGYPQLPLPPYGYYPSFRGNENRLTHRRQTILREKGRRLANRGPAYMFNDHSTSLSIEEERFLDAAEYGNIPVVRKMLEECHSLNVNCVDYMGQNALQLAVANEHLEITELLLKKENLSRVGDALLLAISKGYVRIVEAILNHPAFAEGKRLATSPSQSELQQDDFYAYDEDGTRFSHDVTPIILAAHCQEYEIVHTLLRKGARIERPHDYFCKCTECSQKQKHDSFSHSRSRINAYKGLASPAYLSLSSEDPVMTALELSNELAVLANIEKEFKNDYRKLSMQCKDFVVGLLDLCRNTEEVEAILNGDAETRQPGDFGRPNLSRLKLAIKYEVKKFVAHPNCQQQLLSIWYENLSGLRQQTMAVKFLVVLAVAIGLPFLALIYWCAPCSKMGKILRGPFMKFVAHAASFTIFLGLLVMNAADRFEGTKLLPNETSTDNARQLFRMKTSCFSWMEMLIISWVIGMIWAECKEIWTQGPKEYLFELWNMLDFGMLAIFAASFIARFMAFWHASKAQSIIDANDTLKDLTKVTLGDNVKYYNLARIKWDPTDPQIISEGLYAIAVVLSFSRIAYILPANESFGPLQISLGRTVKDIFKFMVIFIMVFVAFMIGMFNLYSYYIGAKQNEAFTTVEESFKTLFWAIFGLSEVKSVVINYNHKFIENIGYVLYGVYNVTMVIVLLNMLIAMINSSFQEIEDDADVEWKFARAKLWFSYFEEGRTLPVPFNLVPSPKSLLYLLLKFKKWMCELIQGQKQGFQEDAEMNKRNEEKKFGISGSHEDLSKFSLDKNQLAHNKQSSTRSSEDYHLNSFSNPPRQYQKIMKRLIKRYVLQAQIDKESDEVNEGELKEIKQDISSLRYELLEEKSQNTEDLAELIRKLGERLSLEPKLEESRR
# TRPC6 inhibitor: blocks the mouse TRPC6 cation channel | AID 2553 | B-score at 10 µM | 310,000 tested, 1.1% active | HEK293-TRPC6, membrane potential dye, ACh-evoked depolarization; active compounds read low;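 active = B-score under library mean minus 3 SD, initial fluorescence not abnormally high, positive integrated signal ratio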;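 also: B-score derived from integrated fluorescence ratio over the kinetic read; more negative B-score means stronger inhibition of depolarization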
# TRPC4 inh: inhibitors of mouse TRPC4 channel; B-score at 10 µM; AID 2247; Q9QUQ5; 300,000 tested, 0.39% active; HEK293 TRPC4beta/mu-opioid, DAMGO-evoked Fluo4 calcium flux; active compounds read low;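 active = B-score over 3 SD under the library average, no early fluorescence shift, positive overall ratio signal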
#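 Assay system – HEK293 line stably carrying TRPC4beta and mu-opioid receptor · Doses – single dose · Detection – Fluo4 calcium-dye fluorescence, kinetic read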
# TRPC4 agonist: activators of mouse TRPC4 channel. Q9QUQ5. HEK293 TRPC4beta/mu-opioid, Fluo4 calcium fluorescence; active compounds read high. B-score at 10 µM. 310,000 tested, 0.49% active;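 active = B-score above 5 SD of library B-scores, and initial fluorescence ratio not above library mean plus 5 SD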;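 also: positive B-score marks a calcium rise read as TRPC4 activation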
#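 System: HEK293 cells stably co-expressing mouse TRPC4beta and mu-opioid receptor; Schedule: Fluo4 dye loading 45 min at room temperature, 110 s recording; Detection: Fluo4 fluorescence, kinetic; Evaluation: B-scored integrated calcium fluorescence ratio; Controls: buffer (low) and maximal DAMGO (high).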
# TRPC4 sel inh 2: mouse TRPC4 off-target activity of TRPC6 inhibitors, second screen; shares compounds with TRPC6 inhibitor; inhibition, % at 10 µM; 920 tested, 42% active; HEK293 TRPC4/MOR, membrane potential dye fluorescence; channel activated by saturating DAMGO dose;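 active = compounds whose fluorescence signal differed from control wells by over 3 SD, either direction, in both duplicate plates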
# TRPC4 spec: tests whether TRPC6 inhibitors also affect mouse TRPC4; shares compounds with TRPC6 inhibitor; AID 2777; 920 tested, 61% active; activity change, negative = inhibition, % at 10 µM; HEK293 TRPC4/mu-opioid, membrane potential fluorescence;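 active = rise or fall in signal beyond 3 SD of buffer-only wells in both replicate plates, either sign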;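 also: integrated kinetic ratio of fluorescence range over baseline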
# HEK293 MPD ctr 2-1: second counter-screen for TRPC6 inhibitors: parental HEK293 cells; shares compounds with TRPC6 inhibitor; parental HEK293 membrane potential dye fluorescence; maximal acetylcholine challenge after compound addition; signal change vs control, % at 10 µM; 920 tested, 31% active;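 active = membrane potential signal moving either way by over 3 SD of the maximum-effect control, in both duplicate plates, meaning non-specific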
# HEK293 MPD ctr-1: counter-screen for TRPC6 inhibitors: effect in parental HEK293 cells. shares compounds with TRPC6 inhibitor. parental HEK293 membrane potential dye fluorescence. membrane potential signal change, % at 10 µM. 920 tested, 60% active. AID 2780;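 active = membrane potential signal shifting up or down by more than 3 SD of buffer-only wells, on both duplicate plates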
# HEK293 MPD ctr-2: checks TRPC6 modulator effects in parental HEK293 cells | membrane potential signal change, % at 10 µM | membrane potential dye fluorescence | shares compounds with TRPC6 inhibitor | 2,400 tested, 51% active;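 active = membrane potential signal moves up or down beyond 5 SD from buffer-only wells, on both duplicate plates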
# HEK293 MPD ctr 2-2: parental HEK293 nonspecific activity of TRPC6 modulators, second screen; shares compounds with TRPC6 inhibitor; 2,400 tested, 14% active; inhibition, % at 10 µM; membrane potential dye fluorescence; after compound, maximal acetylcholine stimulation; AID 488926;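 active = membrane potential signal drops by more than 5 SD from the mean control signal, in both duplicate plates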
# TRPC4 ctr mod: mouse TRPC4 off-target activity of TRPC6 modulators. shares compounds with TRPC6 inhibitor. 2,400 tested, 69% active. HEK293 TRPC4/mu-opioid, membrane potential fluorescence. AID 488927. percent change from control (negative = decrease, positive = increase), % at 10 µM;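 active = membrane potential signal moved up or down beyond 5 SD of buffer control wells, in both duplicate plates, actives on both sides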
# TRPC4 ctr inh 2: mouse TRPC4 off-target activity of TRPC6 modulators, second screen; shares compounds with TRPC6 inhibitor; HEK293 TRPC4/mu-opioid, membrane potential dye fluorescence; stimulated with maximal-effect DAMGO; inhibition, % at 10 µM; 2,400 tested, 55% active; AID 488928;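 active = drop in membrane potential signal beyond 5 SD of the control wells in both duplicate plates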;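 also: TRPC4 counter screen for TRPC6 hits run under conditions tuned for TRPC6 not TRPC4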
# TRPC6 block conf: mouse TRPC6 inhibitor confirmation. shares compounds with TRPC6 inhibitor. HEK293-TRPC6, membrane potential dye, ACh-evoked depolarization. inhibition, % at 10 µM. 3,300 tested, 43% active;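 active = fluorescence ratio falls more than 5 SD below the full-stimulation control mean, in both duplicate runs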;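 also: integrated fluorescence ratio of peak minus minimum over baseline after agonist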
# TRPC6 act confirm: mouse TRPC6 activator confirmation. shares compounds with TRPC6 inhibitor. HEK293-TRPC6 membrane potential dye fluorescence, FDSS. activation, % at 10 µM. 2,800 tested, 11% active;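 active = ratio signal rise beyond 5 SD above unstimulated control wells' mean, seen in both duplicate runs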
# Numbers stand for hits; 0 = inactive; - = no result shown.
SMILES,TRPC4 PAM,TRPC6 act,TRPC6 inhibitor,TRPC4 inh,TRPC4 agonist,HEK293 MPD ctr-2,HEK293 MPD ctr 2-2,TRPC4 ctr mod,TRPC4 ctr inh 2,TRPC6 block conf,TRPC6 act confirm,others
O=C(NC1CN2CCC1CC2)c1cc(Cl)c([N+](=O)[O-])c2nc[nH]c12 (stereo unspecified),0,0,-5.9,0,0,-218%,0,-33%,0,0,0,
Cc1[nH]c2ccccc2c1C(=O)C(=O)N1CC2CC(C1)c1cccc(=O)n1C2 (stereo unspecified),0,0,0,0,0,-,-,-,-,-,-,
CC(Cc1ccccc1Sc1ccc(O)cc1)N(C)C (stereo unspecified),0,0,-6.63,0,0,-,-,-,-,0,0,TRPC4 sel inh 2=41.0%;TRPC4 spec=43.4%;HEK293 MPD ctr 2-1=0;HEK293 MPD ctr-1=4.2%
CN1CCC(O)(c2cccs2)C(C(=O)c2cccs2)C1 (stereo unspecified),0,0,0,0,0,-,-,-,-,-,-,
O=C1/C(=C\c2ccccc2)C2OCC=C3CN4CCC56c7ccccc7N1C5C2C3CC46 (stereo unspecified),0,0,0,0,0,-,-,-,-,-,-,
CCOC(=O)C(O)(c1ccc(N(CC)C(=O)COc2ccccc2)cc1)C(F)(F)F (stereo unspecified),0,0,-5,0,0,0,0,0,0,0,0,
C[N+]12CCC(CC1)C(C(O)(c1ccccc1)c1cccs1)C2 (stereo unspecified),0,0,-5.7,0,0,0,0,0,0,55%,0,
C=CCN(c1ccc(C(=O)N(CC)CC)cc1)S(C)(=O)=O,0,0,-5.6,0,0,0,0,0,0,0,0,
CC[N+]12CCC(CC1)C(=C(c1ccccc1)c1ccccc1)C2,0,0,-6.07,0,0,0,69.0%,0,0,66.5%,0,
O=C(Nc1ccc(F)c([N+](=O)[O-])c1)N1C[C@H]2C[C@@H](C1)c1cccc(=O)n1C2,0,0,0,0,0,-,-,-,-,-,-,
O=C(c1cc([N+](=O)[O-])ccc1N1CCNCC1)N1CCOCC1,0,0,0,0,0,-,-,-,-,-,-,
CN1CCN(c2ccc([N+](=O)[O-])c(N/N=C3\CN4CCC3CC4)c2)CC1,0,0,-12,0,0,-230%,70%,-48%,82%,76%,0,
CN(C)c1cc(N)c2c(n1)CCC2 (tested in a mixture with another compound),0,0,-6.4,0,0,-271%,0,-40%,40%,0,0,
Clc1ccc2c(c1)C(OC1CN3CCC1CC3)c1ccccc1CS2 (stereo unspecified),0,0,0,0,0,-,-,-,-,-,-,
CNc1ccc2nc3ccccc3[n+](C)c2c1,0,0,-12,0,0,-84%,162%,-48%,52%,86%,0,

# Screens from PubChem.
